The values that follow come from ChEMBL document CHEMBL1141100, “Design and synthesis of specific probes for human 5-HT4 receptor dimerization studies” (J Med Chem, 2005).

Structures are written as SMILES.

Test [1] concerns the target T1, 5-hydroxytryptamine receptor 4 (Homo sapiens, UniProt Q13639). In words: Percent cAMP production in C6 glial cells expressing human 5-hydroxytryptamine 4 receptor. The class given is functional, cell-based. The essentials: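 Confluent C6 cells stably expressing human 5-HT4(e) receptor were serum-starved 4 h, then preincubated 15 min with 5 mM theophylline and 10 μM pargyline. Compounds (seven concentrations, 10^-10 to 10^-5) and/or 5-HT (1 μM) were added for 15 min at 37 °C. Stopped with 20% perchloric acid, neutralized, and cAMP measured by radioimmunoassay.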
In general terms: Changes in cAMP serve as a functional read-out for many G protein-coupled receptors.

Test [2] deals with T1, 5-hydroxytryptamine receptor 4. The test is described as follows: Binding affinity for 5-HT4 receptor using [3H]GR-113808.

T1 sequence (Q13639 whole entry): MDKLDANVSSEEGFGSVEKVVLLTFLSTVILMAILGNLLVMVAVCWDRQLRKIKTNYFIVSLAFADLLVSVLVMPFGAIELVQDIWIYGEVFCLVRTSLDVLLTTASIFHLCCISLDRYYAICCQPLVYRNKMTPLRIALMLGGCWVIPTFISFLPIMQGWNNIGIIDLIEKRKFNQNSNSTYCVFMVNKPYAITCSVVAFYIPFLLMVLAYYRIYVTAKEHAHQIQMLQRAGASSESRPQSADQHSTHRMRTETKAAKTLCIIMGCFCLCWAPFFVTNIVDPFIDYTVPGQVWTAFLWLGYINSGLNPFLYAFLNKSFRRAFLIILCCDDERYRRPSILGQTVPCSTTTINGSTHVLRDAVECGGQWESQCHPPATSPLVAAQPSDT

In test [1], `COc1cc(N)c(Cl)cc1C(=O)OCCN1CCC(C(=O)NCCCOCCOCCOCNC(=O)C2CCN(CCOC(=O)c3cc(Cl)c(N)cc3OC)CC2)CC1` showed a cAMP of 0%. In test [2], the affinity, expressed as Ki, was 0.006 µM.
Compound `COc1cc(N)c(Cl)cc1C(=O)OCCN1CCN(C(=O)CCCCCCCCCCC(=O)N2CCN(CCOC(=O)c3cc(Cl)c(N)cc3OC)CC2)CC1` had a Ki in test [2] of 0.2 µM.
`COc1cc(N)c(Cl)cc1C(=O)OCCN1CCC(NC(=O)CCCCCCCCCCC(=O)NC2CCN(CCOC(=O)c3cc(Cl)c(N)cc3O)CC2)CC1` displayed a cAMP in test [1] of 20%. Further, the Ki in test [2] is 0.016 µM.
The corresponding values for `COc1cc(N)c(Cl)cc1C(=O)OCCN1CCC(CCNC(=O)CCCCCCCCCCC(=O)NCCC2CCN(CCOC(=O)c3cc(Cl)c(N)cc3OC)CC2)CC1` are 6% and 0.009 µM.
For `COc1cc(N)c(Cl)cc1C(=O)OCCN1CCC(NC(=O)CCCC(=O)NC2CCN(CCOC(=O)c3cc(Cl)c(N)cc3OC)CC2)CC1` the same measures were 32% and 0.005 µM.
For `COc1cc(N)c(Cl)cc1C(=O)OCCN1CCC(NC(=O)CCCCCCCCCCNc2nc(NCCCCCCCCCCC(=O)NC3CCN(CCOC(=O)c4cc(Cl)c(N)cc4OC)CC3)nc(NCc3ccccc3)n2)CC1` the same measures were 12% and 0.113 µM.
As to `COc1cc(N)c(Cl)cc1C(=O)OCCN1CCC(NC(=O)CCCCCCCCCCC(=O)NC2CCN(Cc3ccccc3)CC2)CC1`, the cAMP in test [1] came out at 35%. The same compound displayed a Ki in test [2] of 0.014 µM.
The corresponding values for `COc1cc(N)c(Cl)cc1C(=O)OCCN1CCC(C(=O)NCCCNC(=O)C2CCN(CCOC(=O)c3cc(Cl)c(N)cc3OC)CC2)CC1` are 13% and 0.013 µM.
For `COc1cc(N)c(Cl)cc1C(=O)OCCN1CCC(CNC(=O)CCCC(=O)NCC2CCN(CCOC(=O)c3cc(Cl)c(N)cc3OC)CC2)CC1` the same measures were 20% and 0.013 µM.
The corresponding values for `COc1cc(N)c(Cl)cc1C(=O)OCCN1CCC(NC(=O)CCc2ccc3c(c2)oc2cc(CCC(=O)NC4CCN(CCOC(=O)c5cc(Cl)c(N)cc5OC)CC4)ccc23)CC1` are 23% and 0.047 µM.
Consider `COc1cc(N)c(Cl)cc1C(=O)OCCN1CCC(NC(=O)CCCNC(=O)C2CCN(CCOC(=O)c3cc(Cl)c(N)cc3OC)CC2)CC1`, for which the cAMP in test [1] was 42%. Besides, the affinity in test [2] corresponds to a Ki of 0.031 µM.
Regarding `COc1cc(N)c(Cl)cc1C(=O)OCCN1CCC(NC(=O)CCCCCNC(=O)C2CCN(CCOC(=O)c3cc(Cl)c(N)cc3OC)CC2)CC1`, the cAMP in test [1] worked out at 46%. The Ki in test [2] turned out to be 0.007 µM.
The corresponding values for `COc1cc(N)c(Cl)cc1C(=O)OCCN1CCC(NC(=O)CCCCCCCCCCNC(=O)C2CCN(CCOC(=O)c3cc(Cl)c(N)cc3OC)CC2)CC1` are 5% and 0.02 µM.
As for `COc1cc(N)c(Cl)cc1C(=O)OCCN1CCC(NC(=O)CCCCCC(=O)NC2CCN(CCOC(=O)c3cc(Cl)c(N)cc3OC)CC2)CC1`, the cAMP in test [1] worked out at 26%. The affinity in test [2], expressed as Ki, was 0.009 µM.
For `COc1cc(N)c(Cl)cc1C(=O)OCCN1CCC(C(=O)NCCOCCNC(=O)C2CCN(CCOC(=O)c3cc(Cl)c(N)cc3OC)CC2)CC1` the same measures were 0% and 0.019 µM.
For `COc1cc(N)c(Cl)cc1C(=O)OCCN1CCC(NC(=O)CCCCCCCCCCN)CC1` the same measures were 50% and 0.013 µM.
With `COc1cc(N)c(Cl)cc1C(=O)OCCN1CCC(C(=O)NCCCCCNC(=O)C2CCN(CCOC(=O)c3cc(Cl)c(N)cc3OC)CC2)CC1`, the cAMP in test [1] is 5%. Also, the affinity in test [2] corresponds to a Ki of 0.005 µM.
`COc1cc(N)c(Cl)cc1C(=O)OCCN1CCN(C(=O)CCCCCC(=O)N2CCN(CCOC(=O)c3cc(Cl)c(N)cc3OC)CC2)CC1` gave a Ki in test [2] of 0.488 µM.
On to `COc1cc(N)c(Cl)cc1C(=O)OCCN1CCC(C(=O)NCCCCCCCCCCNC(=O)C2CCN(CCOC(=O)c3cc(Cl)c(N)cc3OC)CC2)CC1`, for which, in test [1], the cAMP was 8%. In test [2], this compound returned a Ki of 0.008 µM.
The corresponding values for `COc1cc(N)c(Cl)cc1C(=O)OCCN1CCC(NC(=O)CCC(=O)NC2CCN(CCOC(=O)c3cc(Cl)c(N)cc3OC)CC2)CC1` are 47% and 0.021 µM.
The compound `COc1cc(N)c(Cl)cc1C(=O)OCCN1CCCCC1` came in with a cAMP in test [1] of 45%.
Same read-out and setting: with `COc1cc(N)c(Cl)cc1C(=O)OCCN1CCC(CCNC(=O)CCCC(=O)NCCC2CCN(CCOC(=O)c3cc(Cl)c(N)cc3OC)CC2)CC1` the figure was 24%.
As to `COc1cc(N)c(Cl)cc1C(=O)OCCN1CCC(C(=O)NCCOCCOCCNC(=O)C2CCN(CCOC(=O)c3cc(Cl)c(N)cc3OC)CC2)CC1`, in test [1], the cAMP worked out at 3%. In test [2], this compound gave a Ki of 0.003 µM.
The corresponding values for `COc1cc(N)c(Cl)cc1C(=O)OCCN1CCC(CNC(=O)CCCCCCCCCCC(=O)NCC2CCN(CCOC(=O)c3cc(Cl)c(N)cc3OC)CC2)CC1` are 21% and 0.022 µM.
In turn, `COc1cc(N)c(Cl)cc1C(=O)OCCN1CCC(CCNC(=O)CCC(=O)NCCC2CCN(CCOC(=O)c3cc(Cl)c(N)cc3OC)CC2)CC1` registered a cAMP in test [1] of 15%. Moreover, the affinity in test [2], expressed as Ki, was 0.005 µM.
On to `COc1cc(N)c(Cl)cc1C(=O)OCCN1CCC(C(=O)NCCNC(=O)C2CCN(CCOC(=O)c3cc(Cl)c(N)cc3OC)CC2)CC1`, for which the cAMP in test [1] stood at 3%. The affinity in test [2] corresponds to a Ki of 0.037 µM.
For `COc1cc(N)c(Cl)cc1C(=O)OCCN1CCC(CNC(=O)CCCCCC(=O)NCC2CCN(CCOC(=O)c3cc(Cl)c(N)cc3OC)CC2)CC1` the same measures were 20% and 0.026 µM.
For `COc1cc(N)c(Cl)cc1C(=O)OCCN1CCC(NC(=O)CCNC(=O)C2CCN(CCOC(=O)c3cc(Cl)c(N)cc3OC)CC2)CC1` the same measures were 10% and 0.024 µM.
For `COc1cc(N)c(Cl)cc1C(=O)OCCN1CCC(CNC(=O)CCC(=O)NCC2CCN(CCOC(=O)c3cc(Cl)c(N)cc3OC)CC2)CC1` the same measures were 16% and 0.007 µM.
Compound `COc1cc(N)c(Cl)cc1C(=O)OCCN1CCC(CCNC(=O)CCCCCC(=O)NCCC2CCN(CCOC(=O)c3cc(Cl)c(N)cc3OC)CC2)CC1` yielded a cAMP in test [1] of 31%. Besides, in test [2], the Ki worked out at 0.011 µM.
For `COc1cc(N)c(Cl)cc1C(=O)OCCN1CCC(NC(=O)CCCCCCCCCCN(CCCCCCCCCCC(=O)NC2CCN(CCOC(=O)c3cc(Cl)c(N)cc3OC)CC2)CC(=O)NCC2CCNCC2)CC1` the same measures were 10% and 0.05 µM.
For the compound `COc1cc(N)c(Cl)cc1C(=O)OCCN1CCC(C(=O)NCc2cccc(CNC(=O)C3CCN(CCOC(=O)c4cc(Cl)c(N)cc4OC)CC3)c2)CC1`, in test [1], the cAMP turned out to be 16%. This compound also showed a Ki in test [2] of 0.005 µM.

In general, Ki refers to the equilibrium dissociation constant of an inhibitor or competing ligand from its target. A lower Ki goes with a stronger hold on the target.
